# Source: PubChem
# Rows were chosen to be rich in hits. Some 1.9% of all compounds tested hit in one or more screens of this group.
# DNA FID counter-1: compounds displacing fluorescent DNA intercalator, primary screen, artefact control for HCV NS3 helicase inhibitor project, biochemical, FID fluorescence; DNA fluorescent intercalator displacement; inhibition, % at 7.9 µM; 290,000 tested, 0.17% active;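 further: 0% = vehicle and 100% = reference compound; higher means more ethidium bromide displaced from hairpin DNA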
# VIM-2 inh: VIM-2 metallo-beta-lactamase inhibitors, primary screen, biochemical, epi-absorbance readout, Pseudomonas aeruginosa enzyme; 290,000 tested, 0.89% active; purified VIM-2, nitrocefin hydrolysis, epi-absorbance fluorescence; inhibition, % at 5.6 µM;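 active means inhibition above the mean of all tested compounds plus 3 SD, cutoff set per screening run, cut at about 7.5% in these data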;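 further: red hydrolysis product quenches plate fluorescence so inhibitors raise well fluorescence; 0% = enzyme with DMSO and 100% = DMSO without enzyme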
# IMP-1 inh: IMP-1 metallo-beta-lactamase inhibitors, primary screen, biochemical, epi-absorbance readout, Pseudomonas aeruginosa enzyme | metallo-beta-lactamase IMP-1 (Pseudomonas aeruginosa) | AID 1556, 2009 | 290,000 tested, 0.45% active | inhibition, % at 5.6 µM | purified IMP-1, nitrocefin hydrolysis, epi-absorbance fluorescence;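 active means inhibition above the mean plus 3 SD of all compounds in the same screening run, cut at about 4.5% in these data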;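 further: 0% = IMP-1 with DMSO and 100% = DMSO wells lacking enzyme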
#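 System: purified IMP-1; amount: IMP-1 0.2 nM before substrate addition; compound: single dose, 5.6 µM; times: 25 °C, 15 min preincubation, 25 min reaction; signal: Epi-absorbance via hydrolysed-nitrocefin quenching of white-plate fluorescence, 480/530 nm, EDTA stop; benchmarks: DMSO with and without IMP-1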
# NS3 helicase inh: inhibitors of HCV NS3 helicase, primary screen, biochemical, Cy5 molecular beacon fluorescence; NS3 helicase DNA unwinding; inhibition, % at 10.9 µM; 290,000 tested, 0.56% active; AID 1800, 2009;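 active means inhibition above the mean of all tested compounds plus 3 SD, set per campaign, cut at about 35% in these data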;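 further: 0% = DMSO wells and 100% = thioflavine S control wells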
#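 System: NS3 helicase fragment of HCV / Schedule: 1 h at 25 °C / Control set: DMSO alone as 0% and 110 µM thioflavine S as 100% / Reagent: Cy5/quencher beacon DNA duplex and ATP to start / Technique: Cy5 fluorescence / Replication: singlicate / Evaluation: % inhibition of end-to-start signal ratio versus controls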
# NS3 hel confirm: HCV NS3 helicase inhibitors, retest, confirmation, biochemical, Cy5 molecular beacon fluorescence, triplicate. shares compounds with NS3 helicase inh. NS3 helicase DNA unwinding. inhibition, % at 10.9 µM. 1,600 tested, 31% active. AID 1943, 2009;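 active means inhibition above the mean of all tested compounds plus 3 SD, cutoff set per campaign, cut at about 36% in these data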
# DNA FID counter-2: compounds displacing fluorescent DNA intercalator, artefact control for HCV NS3 helicase inhibitor project, biochemical, FID fluorescence, triplicate; shares compounds with NS3 helicase inh; DNA fluorescent intercalator displacement; inhibition, % at 7.9 µM; 1,600 tested, 4% active; AID 1945, 2009;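 further: 0% = vehicle and 100% = reference compound; higher means more displacement of ethidium bromide from the DNA hairpin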
# DNA FID DR: compounds displacing fluorescent intercalator from DNA, dose response, counter-screen for HCV NS3 helicase inhibitor project, biochemical, fluorescence; fluorescent intercalator displacement from DNA; 120 tested, under 10 active; IC50, µM; shares compounds with NS3 helicase inh; call rule not given here
# The depositor's hits bear a star; . = no result given. Unless noted, no stated cut-off is given here; in the data, active means inhibition above about 37%; inactive means the rest.
SMILES,DNA FID counter-1,VIM-2 inh,IMP-1 inh,NS3 helicase inh,NS3 hel confirm,DNA FID counter-2,others
COc1ccccc1C1C2=C(CCCC2=O)N(CC(=O)O)C2=C1C(=O)CCC2,-4,4,-1,41*,-10,14,
CNc1ccccc1C(C)(C)c1cc(-c2ccco2)n[nH]1,-5,-2,-3,41*,-9,-27,
NN1C(=O)/C(=C\c2ccco2)SC1=S,-5,-4,-2,38*,-12,-1,
Cc1cc(Cl)ccc1Oc1ccccc1C(=O)CC#N,-8,-2,-2,37*,53*,9,DNA FID DR=>79
CC(C)CN1CCC(=O)N([C@H](CO)c2ccccc2)CC1,-4,-2,-2,14,.,.,
CC(Oc1ccc(C(C)(C)C)cc1)C(=O)NC1CC(C)(C)NC(C)(C)C1 (configuration not stated),20,-1,0,-4,.,.,
CN(C)c1cccc(C(=O)NNC(=O)CSc2ccccc2)c1,-6,-1,-2,-5,.,.,
Cc1ccc(OCC(=O)N/N=C\c2ccc(-c3cccc(C(=O)O)c3)o2)c(C)c1,-33,-3,-5,43*,91*,-13,
CCc1c(C)c2cc(Cl)c(O)c(CN(CC)CC)c2oc1=O,-21,-2,8.8*,49*,-12,1,
O=C(O)CC1(CC(=O)N2CCC(C(=O)O)CC2)CCCC1,0,-2,-3,-7,.,.,
Cc1nn(C(=O)c2c(-c3ccccc3)noc2C)c(C)c1N=Nc1cc(C(F)(F)F)cc(C(F)(F)F)c1,-4,-3,-4,-3,.,.,
COc1cc(/C=N/N2C(=O)CSC2=S)ccc1O,0,-5,-2,4,.,.,
CC1CC/C(=C\c2ccc3c(c2)OCO3)C(=O)/C1=C/c1ccc2c(c1)OCO2 (configuration not stated),-18,-2,1,38*,-8,1,
O=C(CCS(=O)(=O)c1ccc(Cl)cc1)Nc1ccccc1Br,-11,-3,-3,5,.,.,
CCOC(=O)n1c(=O)n(C)c2ccc(Br)cc21,-5,2,-1,112*,-3,6,
CC(/C=N/NC(=O)Cc1cc(=O)[nH][nH]1)=C\c1ccccc1,-22,-2,-4,39*,-6,3,
O=C(CCc1nc2ccccc2c(=O)[nH]1)Nc1ccc(F)c([N+](=O)[O-])c1,-17,-2,-1,52*,-11,13,
CCCCSc1nc2sc3c(c2c(=O)[nH]1)CCC3,-1,-3,-3,8,.,.,
C=CCn1c(=O)[nH]c2nc3cc(N=CN(C)C)c(C)cc3nc2c1=O,4,5,2,1,.,.,
O=C(NC1=NCCS1)c1ccc(Cl)c(S(=O)(=O)N2CCOCC2)c1,3,-2,-2,12,.,.,
CCCOc1ccc(/C(O)=C2\C(=O)C(=O)N(c3ccccn3)C2c2ccccc2F)cc1C (configuration not stated),-38,0,-2,47*,94*,-31,DNA FID DR=>79
O=[N+]([O-])c1cc([N+](=O)[O-])c2oc(-c3ccccc3)c(Br)c2c1O,47*,-1,-3,45*,74*,68*,
O=C(NCC1CCCO1)c1cc2nc(-c3ccco3)cc(C(F)(F)Cl)n2n1 (configuration not stated),-10,4,-1,51*,-10,-14,
CNCC(=O)Nc1c(C)n[nH]c1C,-4,-3,-4,40*,4,15,
COc1ccc(/C=C/C(=O)Nc2nonc2NC(C)=O)cc1,-2,-2,-3,4,.,.,
SMILES,DNA FID counter-1,VIM-2 inh,IMP-1 inh,NS3 helicase inh,NS3 hel confirm,DNA FID counter-2,others
CCOc1ccccc1N1CN(C2CCCCC2)CNC1=S,-7,0,-2,2,.,.,
Nc1cc(N)nc(SCCN2CCCCC2)n1,8,0,0,-3,.,.,
CCCCn1c(N)c(NCCC(C)C)c(=O)[nH]c1=O,-19,0,-4,45*,-15,-13,
COc1cc(/C=C/[N+](=O)[O-])ccc1OCc1cccc(C(=O)O)c1,-30,-2,1,36*,69*,-14,
NC(=O)C1(N2CCCCC2)CCN(c2ccc3nnc(-c4ccccc4)n3n2)CC1,-14,5,-2,-7,.,.,
COc1ccc(N=C2NC(=O)/C(=C\C=C\c3ccco3)S2)cc1,-16,-3,-3,46*,36*,8,DNA FID DR=>79
C(=Nc1cccc2c(N=Cc3ccco3)cccc12)c1ccco1,-1,-1,16*,37*,-15,20,
Cc1cc(C)c2nc(NC(=O)C3CC(=O)N(Cc4ccco4)C3)sc2c1 (configuration not stated),-31,-1,-3,13,.,.,
COc1ccc(N2CC(C(=O)N3CCc4ccccc43)CC2=O)cc1 (configuration not stated),-32,0,-1,-2,.,.,
O=C(/C=C1\C(=O)Nc2ccccc21)/C=C1\C(=O)Nc2ccccc21,-8,0,-1,54*,9,29,
Cc1cccc(OCC(=O)N/N=C/C=C/c2ccco2)c1,-28,-3,-3,43*,-7,4,
O=C(CCn1c(=O)oc2ccccc21)Nc1cccc(Br)c1,-9,-2,-1,2,.,.,
O=[N+]([O-])c1c(Nc2ccccc2O)cc(Cl)c2nonc12,4,2,-2,38*,-23,17,
Cc1ccc(C)c(-c2nnc(NC(=O)Cc3ccc(F)cc3)o2)c1,-16,-4,-2,42*,-13,1,
O=C1OC(c2ccc(Br)cc2)=N/C1=C\c1ccco1,-25,-3,-2,47*,-6,16,
COc1cc(/C=N/NC(=O)c2cc(-c3ccco3)nc3ccccc23)cc(OC)c1O,-18,0,-3,5,.,.,
COCCn1c(=N)c(C(=O)NCc2ccco2)cc2c(=O)n3ccccc3nc21,0,1,-1,4,.,.,
Cc1ccc(-c2csc(Cc3nc(-c4ccc5c(c4)CCC(=O)N5)cs3)n2)cc1,-26,-1,-1,40*,-3,-10,
Cn1nc(C(=O)NCCN2CCOCC2)c2ccccc2c1=O,-4,-5,-1,-3,.,.,
COc1ccc(S(=O)(=O)N2CCCC(C(=O)NCC3CCCO3)C2)cc1C (configuration not stated),-17,-3,-3,4,.,.,
COc1cccc(NC(=O)COc2cc(O)c3c(c2)OC(C)(C)CC3=O)c1,-20,-2,-1,83*,-15,-20,
